The source made the active and inactive calls. The calls are words filed in the database; no cut-off is given here.
Key:
[1] = biological target: T1, Transcriptional regulator MvfR (Pseudomonas aeruginosa PA14) (UniProt A0A072ZLE6); test: Inhibition of PqsR in Pseudomonas aeruginosa PAO1 L harboring mCTX:PpqsA-lux fusion protein assessed as remaining enzyme activity at 10 uM and measured every 30 mins for 24 hrs by spot test relative to control
T1 sequence (whole entry): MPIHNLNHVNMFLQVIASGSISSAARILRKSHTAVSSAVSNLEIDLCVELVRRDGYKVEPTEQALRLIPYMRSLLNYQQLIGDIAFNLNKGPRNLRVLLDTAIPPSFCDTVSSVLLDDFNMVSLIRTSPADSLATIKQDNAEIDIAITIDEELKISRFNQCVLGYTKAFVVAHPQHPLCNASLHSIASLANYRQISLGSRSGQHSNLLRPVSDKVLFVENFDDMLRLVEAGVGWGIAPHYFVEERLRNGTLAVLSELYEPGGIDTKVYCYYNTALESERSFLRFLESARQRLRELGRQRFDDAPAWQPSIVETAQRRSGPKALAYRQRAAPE
Outline: (§1)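 Chromosomal mCTX:PpqsA-lux reporter strain in LB, overnight culture (OD600 2.0–3.0) diluted to OD600 0.02 and mixed 1:1 with compound, final 10 μM, at least triplicate wells. Run at 37 °C for 24 h, with OD600 and luminescence read every 30 min. Luminescence/OD600 taken at the luminescence peak (8–9 h) and normalised to the 0.1% DMSO control (100%).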

[2] = biological target: T1, Transcriptional regulator MvfR (Pseudomonas aeruginosa PA14); test: Inhibition of PqsR in Pseudomonas aeruginosa PA14 harboring mCTX:PpqsA-lux fusion assessed as remaining activity at 10 uM incubated for 24 hrs by spot test relative to control; outline: as §1
Pseudomonas aeruginosa = test: Bactericidal activity against Pseudomonas aeruginosa PAO1 L assessed as inhibition of bacterial growth; format: functional, organism-based
[3] = biological target: T2, Transcriptional regulator MvfR (Pseudomonas aeruginosa PA14, UniProt A0A072ZLE6); test: Inhibition of PqsR in Pseudomonas aeruginosa PAO1 L harboring mCTX:PpqsA-lux fusion protein measured every 30 mins for 24 hrs by luminescence reporter gene assay
T2 sequence (A0A072ZLE6 whole entry): T1 sequence (whole entry)
Outline: (§2)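 Chromosomal mCTX:PpqsA-lux reporter strain grown overnight to OD600 2.0–3.0, diluted in LB to OD600 0.02 and mixed 1:1 with compound in LB. Ten […] serial concentrations, final 31.6 μM to 1 nM, in triplicate. Run at 37 °C for 24 h with OD600 and luminescence read every 30 min. IC50 from log concentration vs RLU/OD600 at the luminescence peak (8–9 h).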

[4] = biological target: T2, Transcriptional regulator MvfR; test: Inhibition of PqsR in Pseudomonas aeruginosa PA14 harboring mCTX:PpqsA-lux fusion protein measured every 30 mins for 24 hrs by luminescence reporter gene assay; outline: as §2
[5] = system: Pseudomonas aeruginosa PA14 PqsR; test: Therapeutic index, ratio of cytotoxicity against human A549 cells to IC50 for inhibition of Pseudomonas aeruginosa PA14 PqsR; format: toxicity, cell-based; conditions: read-out: TI
[6] = biological target: T1, Transcriptional regulator MvfR (Pseudomonas aeruginosa PA14); test: Inhibition of Pseudomonas aeruginosa PAO1-L PqsR assessed as reduction in pyocyanin production by measuring pyocyanin level at 3 times IC50 incubated for 16 hrs; parameters: scale not given: the % may be the effect or the level left
A549 = test: Cytotoxicity against human A549 cells assessed as reduction in cell viability at 0.1 to 100 uM after 16 hrs by Alamar blue assay; format: cell-based; conditions: a549, 16 h, dose 0.1-100 µM
Outline: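 A549 lung epithelial cells kept in DMEM with 10% FBS and 1% penicillin-streptomycin at 37 °C, 5% CO2. Trypsinised at 80% confluence, resuspended in DMEM-F12, seeded at 10,000 cells/well, left 16 h. Compound added (0.1–100 μM), 16 h further incubation. Alamar blue for 5 h, fluorescence ex 510/em 590 nm, normalised to untreated cells.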

[7] = Solubility of the compound in test buffer at >100 uM; format: physicochemical
[8] = biological target: T1, Transcriptional regulator MvfR (Pseudomonas aeruginosa PA14); test: Inhibition of PqsR in Pseudomonas aeruginosa PAO1 L harboring mCTX:PpqsA-lux fusion at 10 uM and measured every 30 mins for 24 hrs by spot test; outline: as §1

SMILES | Activity [1] | Activity [2] | Activity (Pseudomonas aeruginosa) | IC50 [3] | IC50 [4] | also measured
O=c1c2cc(Cl)ccc2ncn1Cc1cnc(Cl)s1 | 95% | > 50% |  |  |  | 
NC(N)=Nc1nc(Cn2cnc3ccc(Cl)cc3c2=O)cs1 | 108% | > 50% |  |  |  | 
CCCCNc1nc(Cn2cnc3ccc(Cl)cc3c2=O)cs1 |  | > 50% | inactive | 3540 nM |  | 
O=c1c2cc(Cl)ccc2ncn1Cc1csc(-c2ccccc2)n1 |  |  | inactive | 244 nM | 123 nM | 
CCCCCc1nc(Cn2cnc3ccc(Cl)cc3c2=O)cs1 |  |  | inactive | 313 nM | 342 nM | selectivity ratio [5]: > 292; Activity [6]: 23%; Activity (A549): Non-Toxic; solubility [7]: Insoluble
CC(C)c1noc(Cn2cnc3ccc(Cl)cc3c2=O)n1 |  |  |  |  |  | inhibition [8]: inactive
Cc1nc(Cn2cnc3ccc(Cl)cc3c2=O)cs1 | 83% | > 50% |  |  |  | 
CN(CCO)c1ncc(Cn2cnc3ccc(Cl)cc3c2=O)s1 | 101% | > 50% |  |  |  | 
CCc1nc(Cn2cnc3ccc(Cl)cc3c2=O)cs1 | 79% | > 50% |  |  |  | 
O=c1c2cc(Cl)ccc2ncn1Cc1csc(-c2ccco2)n1 |  |  | inactive | 1330 nM | 1310 nM | 
N#CCc1nc(Cn2cnc3ccc(Cl)cc3c2=O)cs1 | 104% | > 50% |  |  |  | 
O=c1c2cc(Cl)ccc2ncn1Cc1csc(/C=C/c2ccco2)n1 |  |  | inactive | 2050 nM | 2920 nM | 
COCCNc1ncc(Cn2cnc3ccc(Cl)cc3c2=O)s1 | 85% | > 50% |  |  |  | 
CCCCCc1nc(Cn2cnc3cc(Cl)ccc3c2=O)cs1 | 106% | > 50% |  |  |  | 
COCCNc1nc(Cn2cnc3ccc(Cl)cc3c2=O)cs1 | 85% | > 50% |  |  |  | 
CC(C)(C)c1nc(Cn2cnc3cc(Cl)ccc3c2=O)cs1 |  | > 50% | inactive | 2940 nM |  | 

SMILES | Activity [1] | Activity [2] | Activity (Pseudomonas aeruginosa) | IC50 [3] | IC50 [4] | also measured
CCC(C)Cc1nc(Cn2cnc3ccc(Cl)cc3c2=O)cs1 (configuration not stated) |  |  | inactive | 1570 nM | 639 nM | 
CC(C)CCc1nc(Cn2cnc3ccc(Cl)cc3c2=O)cs1 |  |  | inactive | 1360 nM | 683 nM | 
CCCCNc1ncc(Cn2cnc3ccc(Cl)cc3c2=O)s1 | 67% | > 50% |  |  |  | 
CC(C)c1ncc(Cn2cnc3ccc(Cl)cc3c2=O)s1 | 65% | > 50% |  |  |  | 
CC(C)c1nc(Cn2cnc3cc(F)ccc3c2=O)cs1 |  |  |  | 13200 nM |  | 
CC1CCN(c2ncc(Cn3cnc4ccc(Cl)cc4c3=O)s2)CC1 | 72% | > 50% |  |  |  | 
CCCCCCc1nc(Cn2cnc3ccc(Cl)cc3c2=O)cs1 |  |  | inactive | 298 nM | 265 nM | selectivity ratio [5]: > 377; Activity [6]: 36%; Activity (A549): Non-Toxic; solubility [7]: Insoluble
O=c1c2cc(Cl)ccc2ncn1Cc1cnc(NC2CCCCC2)s1 | 83% | > 50% |  |  |  | 
CCCCc1nc(Cn2cnc3ccc(Cl)cc3c2=O)cs1 |  |  | inactive | 1560 nM | 1720 nM | 
CC(C)c1nc(Cn2cnc3ccc(Cl)cc3c2=O)cs1 |  |  | inactive | 1050 nM | 1580 nM | 
O=c1c2cc(Cl)ccc2ncn1Cc1csc(-c2ccc([N+](=O)[O-])cc2)n1 | 89% | > 50% |  |  |  | 
CC(C)(C)c1nc(Cn2cnc3ccc(Cl)cc3c2=O)cs1 |  |  | inactive | 397 nM | 650 nM | 
O=c1c2cc(Cl)ccc2ncn1Cc1csc(C(F)(F)F)n1 | 52% | > 50% |  |  |  | 
CCCC(C)c1nc(Cn2cnc3ccc(Cl)cc3c2=O)cs1 (configuration not stated) |  |  | inactive | 1110 nM | 646 nM | 
CC(C)Cc1nc(Cn2cnc3ccc(Cl)cc3c2=O)cs1 |  |  | inactive | 1220 nM | 1330 nM | 

— ChEMBL document CHEMBL4706579, “Novel quinazolinone inhibitors of the Pseudomonas aeruginosa quorum sensing transcriptional regulator PqsR” (Eur J Med Chem, 2020)
